# Reference: ChEMBL document CHEMBL4602608, “Isoquinoline Kelch-like ECH-Associated Protein 1-Nuclear Factor (Erythroid-Derived 2)-like 2 (KEAP1-NRF2) Inhibitors with High Metabolic Stability” (J Med Chem, 2020)
# pIC50: −log10 of the molar value.
# How the values were obtained:
# Keap1/Nrf2 = Keap1/Nrf2 (Homo sapiens, UniProt Q14145); assay: Inhibition of Keap1-Nrf2 Interaction (unknown origin) by fluorescence anisotropy; assay type: protein assay
# [1] = Partition coefficient, logD between n-octanol and pH 7.4 buffer by HPLC analysis; assay type: physicochemical; settings: n-octanol/pH 7.4 buffer
# [2] = Half life in human liver microsomes in presence of NADPH by LC-MS/MS analysis; assay type: ADME, Microsome
# [3] = molecular target: T1, Keap1/Nrf2 (Homo sapiens) (UniProt Q16236+Q14145); assay: Inhibition of Keap1-Nrf2 Interaction in human HaCaT cells assessed as increase in Nrf2 protein level at 0.25 uM incubated for 16 hrs by Western blot analysis relative to control; assay type: cell-based
# T1 sequence (Q14145 whole entry, looked up): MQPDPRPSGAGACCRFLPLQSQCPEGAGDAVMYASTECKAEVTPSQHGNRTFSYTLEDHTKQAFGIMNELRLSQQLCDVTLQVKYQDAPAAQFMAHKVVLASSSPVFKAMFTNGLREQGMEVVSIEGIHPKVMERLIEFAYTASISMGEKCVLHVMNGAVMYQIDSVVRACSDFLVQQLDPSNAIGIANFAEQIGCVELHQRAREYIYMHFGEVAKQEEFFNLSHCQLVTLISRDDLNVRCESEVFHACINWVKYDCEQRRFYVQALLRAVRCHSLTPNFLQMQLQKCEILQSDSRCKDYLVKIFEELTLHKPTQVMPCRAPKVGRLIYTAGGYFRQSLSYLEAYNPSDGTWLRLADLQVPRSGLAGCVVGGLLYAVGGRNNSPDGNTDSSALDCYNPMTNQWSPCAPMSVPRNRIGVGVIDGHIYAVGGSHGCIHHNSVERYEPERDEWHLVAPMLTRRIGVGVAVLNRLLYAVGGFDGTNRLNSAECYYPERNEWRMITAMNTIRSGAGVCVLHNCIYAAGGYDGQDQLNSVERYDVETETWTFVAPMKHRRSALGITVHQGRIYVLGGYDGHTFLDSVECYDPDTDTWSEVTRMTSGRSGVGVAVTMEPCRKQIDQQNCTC
# T1 sequence (Q16236 whole entry, looked up): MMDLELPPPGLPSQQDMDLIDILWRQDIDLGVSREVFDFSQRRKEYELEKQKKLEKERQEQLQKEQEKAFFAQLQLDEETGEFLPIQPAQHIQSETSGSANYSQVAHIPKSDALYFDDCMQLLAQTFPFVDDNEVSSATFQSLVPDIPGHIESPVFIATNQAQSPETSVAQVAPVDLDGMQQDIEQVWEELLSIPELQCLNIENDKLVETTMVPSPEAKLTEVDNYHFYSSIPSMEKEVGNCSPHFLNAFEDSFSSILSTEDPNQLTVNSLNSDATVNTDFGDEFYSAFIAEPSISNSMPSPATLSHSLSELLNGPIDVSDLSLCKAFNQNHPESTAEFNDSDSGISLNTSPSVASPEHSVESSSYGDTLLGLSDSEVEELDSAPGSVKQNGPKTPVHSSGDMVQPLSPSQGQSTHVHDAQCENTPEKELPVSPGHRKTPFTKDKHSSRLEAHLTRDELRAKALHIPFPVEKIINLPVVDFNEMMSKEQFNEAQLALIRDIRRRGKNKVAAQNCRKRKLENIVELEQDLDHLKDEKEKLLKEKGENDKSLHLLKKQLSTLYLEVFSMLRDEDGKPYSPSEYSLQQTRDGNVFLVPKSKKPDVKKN
# Method in brief: (§1)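 HaCaT keratinocytes were grown in DMEM with 10% FBS and 1% antibiotics, then treated at 70–80% confluence in complete medium, with DMSO as vehicle. RIPA lysates (~40 μg protein) were run on 10% SDS-PAGE and immunoblotted for NRF2 and NQO1, with β-actin as loading control and chemiluminescent detection. Values are mean fold change versus DMSO from two biological replicates.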
# [4] = molecular target: T1, Keap1/Nrf2 (Homo sapiens); assay: Inhibition of Keap1-Nrf2 Interaction in human HaCaT cells assessed as increase in NQO1 protein level at 0.25 uM incubated for 16 hrs by Western blot analysis relative to control; assay type: cell-based; method in brief: as §1
# Chain of Keap1/Nrf2 (Q16236 whole entry): as the sequence (Q16236 whole entry, looked up) above
# Chain of Keap1/Nrf2 (Q14145 whole entry): as the sequence (Q14145 whole entry, looked up) above
Compound,pIC50 (Keap1/Nrf2),logD [1],t1/2 [2],fold change (FC) [3],fold change (FC) [4]
COc1ccc(S(=O)(=O)N(CC(=O)O)c2ncc(N(CC(=O)O)S(=O)(=O)c3ccc(F)cc3)c3ccccc23)cc1,6.62,-1.8,–,–,–
COc1ccc(S(=O)(=O)N(CC(F)F)c2cnc(N(CC(=O)O)S(=O)(=O)c3ccc(OC)cc3)c3ccccc23)cc1,7.26,0.2,1.62 h,–,–
COc1ccc(S(=O)(=O)Nc2ncc(N(CC(=O)O)S(=O)(=O)c3ccc(OC)cc3)c3ccccc23)cc1,5.96,-0.5,–,–,–
COc1ccc(S(=O)(=O)N(CCF)c2cnc(N(CC(=O)O)S(=O)(=O)c3ccc(OC)cc3)c3ccccc23)cc1,6.68,-0.1,0.967 h,–,–
COc1ccc(S(=O)(=O)Nc2cnc(N(CC(=O)O)S(=O)(=O)c3ccc(OC)cc3)c3ccccc23)cc1,6.64,–,0.617 h,–,–
O=C(O)CN(c1cnc(N(CC(=O)O)S(=O)(=O)c2ccc(O)cc2)c2ccccc12)S(=O)(=O)c1ccc(O)cc1,6.46,–,0.05 h,–,–
COc1ccc(S(=O)(=O)N(C)c2cnc(N(CC(=O)O)S(=O)(=O)c3ccc(OC)cc3)c3ccccc23)cc1,6.00,0,0.1 h,–,–
COc1ccc(S(=O)(=O)Nc2cnc(N(C(C)C(=O)O)S(=O)(=O)c3ccc(OC)cc3)c3ccccc23)cc1 (stereo not given),5.64,-1.1,–,–,–
O=C(O)CN(c1ncc(N(CC(F)(F)F)S(=O)(=O)c2ccc(F)cc2)c2ccccc12)S(=O)(=O)c1ccc(F)cc1,6.38,0.6,> 3 h,–,–
COc1ccc(S(=O)(=O)N(CC(F)(F)F)c2cnc(N(CC(=O)O)S(=O)(=O)c3ccc(OC)cc3)c3ccccc23)cc1,–,0.5,2.27 h,–,–
COC(=O)[C@]12CCC(C)(C)C[C@H]1[C@H]1C(=O)C=C3[C@@]4(C)C=C(C#N)C(=O)C(C)(C)[C@@H]4CC[C@@]3(C)[C@]1(C)CC2,–,–,–,3.34,1.43
O=C(O)CN(c1cnc(N(CC(=O)O)S(=O)(=O)c2ccc(F)cc2)c2ccccc12)S(=O)(=O)c1ccc(F)cc1,6.37,–,–,–,–
COc1ccc(S(=O)(=O)N(CC(=O)O)c2cnc(N(CC(=O)O)S(=O)(=O)c3ccc(F)cc3)c3ccccc23)cc1,6.55,-1.9,–,–,–
COc1ccc(S(=O)(=O)N(CC(F)(F)F)c2cnc(N(CC(=O)O)S(=O)(=O)c3ccc(F)cc3)c3ccccc23)cc1,6.89,0.6,> 3 h,–,–
COc1ccc(S(=O)(=O)N(CC(=O)O)c2ncc(N(CC(F)(F)F)S(=O)(=O)c3ccc(F)cc3)c3ccccc23)cc1,6.92,0.5,> 3 h,–,–
